Experiment [1] concerns the target T1, D(2) dopamine receptor (Rattus norvegicus, UniProt P61169). Kind of experiment: Inhibition of [3H]spiperone binding to rat striatal dopamine receptor D2 was determined in vitro. In outline: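 Rat striatal membranes in 0.05 M Tris-HCl pH 7.6 with 0.1% ascorbic acid and salts, at 5 mg wet weight/mL. Incubated with [3H]spiperone at 37 °C for 10 min. Nonspecific binding defined with 1 μM (+)-butaclamol. Bound ligand separated by glass-fibre filtration and counted by liquid scintillation. IC50 by log-logit regression.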

The species named for experiment [2] is Rattus norvegicus. In words: The catalepsy was measured in rat by using bar test. The class given is functional. In outline:
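Horizontal bar 7 cm high, 1.5 cm diameter. Rat forepaws placed over it at 20, 40, 60, 90, 120 and 240 min after ip dosing. Descent latency timed, 60 s cutoff. Cataleptic = mean over 15 s from the three longest latencies. Saline controls included.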

Experiment [3] concerns the target T1, D(2) dopamine receptor. In words: Inhibition of [3H]raclopride binding to rat striatal dopamine receptor D2. In outline:
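Rat striatal membranes were homogenised in 0.05 M Tris-HCl pH 7.6, washed by centrifugation, then resuspended with 0.1% ascorbic acid and salts at 5 mg original wet weight/mL. Nonspecific binding was set with 1 μM (+)-butaclamol. Filtration on glass-fibre filters, scintillation counting. Ki by nonlinear regression (LIGAND), Cheng–Prusoff, all experiments pooled.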

For experiment [4], the system named is Rattus norvegicus. In words: Block of apomorphine-induced response measured as hyperactivity injected ip 60 min prior to apomorphine hydrochloride(1 mg/kg, sc). The class given is functional. In outline: (§1)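 Male Sprague-Dawley rats (270–325 g). Compounds in saline or acetic acid/water given ip (5 ml/kg) 60 min before apomorphine HCl 1 mg/kg sc into neck. […] At least six dose levels, 6–8 rats each. ED50 by regression with Fieller's theorem 95% confidence limits.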

The subject of experiment [5] is Rattus norvegicus. Kind of experiment: Block of apomorphine-induced response measured as stereotypies injected ip 60 min prior to apomorphine hydrochloride(1 mg/kg, sc). The class given is functional. In outline:
as §1

For experiment [6], the system named is Rattus norvegicus. Kind of experiment: Block of apomorphine-induced response measured as hypothermia injected ip 30 min prior to apomorphine hydrochloride(1 mg/kg, sc). The class given is functional. In outline: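 Male Sprague-Dawley rats (200–250 g) housed at 21 ± 0.5 °C, groups of n = 6, given saline or compound ip 30 min before apomorphine HCl 1 mg/kg sc. Rectal core temperature taken before dosing, before apomorphine and 15 min after it. Changes are percent of control mean.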

The mark [7] stands for this setting: Rattus norvegicus, read-out: ED50.

By IC50 is commonly meant the concentration needed to halve the response being measured. Read a high IC50 as a need for much substance. As a reminder, the Ki is the dissociation constant of the complex between target and ligand, obtained from inhibition or displacement. Read a low Ki as tighter binding.

T1 sequence (P61169 whole entry): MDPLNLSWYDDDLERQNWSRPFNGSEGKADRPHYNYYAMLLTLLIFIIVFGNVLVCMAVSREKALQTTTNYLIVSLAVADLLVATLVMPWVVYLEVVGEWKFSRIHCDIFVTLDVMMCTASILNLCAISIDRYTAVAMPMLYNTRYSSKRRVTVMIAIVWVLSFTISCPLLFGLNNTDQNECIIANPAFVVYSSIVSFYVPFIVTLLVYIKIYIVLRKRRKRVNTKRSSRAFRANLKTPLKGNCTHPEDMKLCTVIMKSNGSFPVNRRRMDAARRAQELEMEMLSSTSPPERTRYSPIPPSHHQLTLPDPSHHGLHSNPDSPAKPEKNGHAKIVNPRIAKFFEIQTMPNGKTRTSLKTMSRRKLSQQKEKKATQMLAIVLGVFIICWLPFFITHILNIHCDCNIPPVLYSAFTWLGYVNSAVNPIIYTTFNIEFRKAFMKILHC

Turning to `COc1cc(Br)c(O)c(C(=O)NC2CCN(Cc3ccccc3)CC2)c1OC`, the IC50 on D(2) dopamine receptor [1] came to 0.36 nM.
In turn, `CCN1CCC[C@H]1CNC(=O)c1cccc(OC)c1OC` gave an IC50 at D(2) dopamine receptor [1] of 52 nM.
In the experiment listed under Rattus norvegicus [2], `CCN1CCC[C@H]1CNC(=O)c1c(O)c(Cl)cc(Cl)c1OC` [RACLOPRIDE] had an ED50 of 10 µmol/kg.
Molecule `COc1cc(Br)c(OC)c(C(=O)NC[C@H]2CCCN2Cc2ccc(F)cc2)c1OC` gave an IC50 at D(2) dopamine receptor [1] of 2210 nM.
`COc1cc(Br)cc(C(=O)NC[C@H]2CCCN2Cc2ccccc2)c1OC` came in with an IC50 on D(2) dopamine receptor [1] of 1.4 nM. The same molecule gave a Ki on D(2) dopamine receptor [3] of 0.024 nM. Also, the ED50 worked out at 1.2 µmol/kg in the experiment on Rattus norvegicus [4] (setting [7]) and 1.4 µmol/kg in the experiment on Rattus norvegicus [5] (setting [7]).
Molecule `COc1cc(Br)c(OC)c(C(=O)NC[C@H]2CCCN2Cc2ccc(F)cc2)c1O` gave an IC50 at D(2) dopamine receptor [1] of 124 nM.
Still for that read-out and setting: the same measure for `CCc1cc(Cl)c(OC)c(C(=O)NC[C@H]2CCCN2Cc2ccc(F)cc2)c1O`: 29 nM.
On to `CCN1CCC[C@H]1CNC(=O)c1c(OC)ccc(Br)c1O`, for which the ED50 with Rattus norvegicus [6] stood at 0.6 µmol/kg; in the experiment listed under Rattus norvegicus [2], 1 µmol/kg.
On to `CCN1CCC[C@H]1CNC(=O)c1c(OC)c(Cl)cc(Cl)c1OC`, for which the IC50 on D(2) dopamine receptor [1] was more than 10000 nM.
Molecule `CCN1CCC[C@H]1CNC(=O)c1cc(Br)cc(OC)c1OC` displayed an inhibition constant (Ki) on D(2) dopamine receptor [3] of 0.018 nM. Besides, the ED50 in the experiment on Rattus norvegicus [6] stood at 0.005 µmol/kg; in the experiment filed under Rattus norvegicus [2], 0.39 µmol/kg.
On D(2) dopamine receptor [1], `COc1c(Cl)cc(Cl)c(OC)c1C(=O)NC[C@H]1CCCN1Cc1ccc(F)cc1` came in with an IC50 of 2380 nM.
The same measure, in the same setting: the same measure for `COc1cc(Br)cc(C(=O)NC[C@H]2CCCN2Cc2ccc(F)cc2)c1OC`: 0.65 nM; for `COc1c(Cl)cc(Cl)c(OC)c1C(=O)NC1CCN(Cc2ccccc2)CC1`: 3450 nM; for `COc1cc(Br)c(OC)c(C(=O)NC[C@H]2CCCN2Cc2ccccc2)c1OC`: 1860 nM.
On the same count and under the same terms, next, `CCc1cc(Cl)c(OC)c(C(=O)NC2CCN(Cc3ccccc3)CC2)c1O`: 9.4 nM; `COc1ccc(Br)c(O)c1C(=O)NC1CCN(Cc2ccccc2)CC1`: 41 nM.
Take `COc1ccc(Br)c(O)c1C(=O)NC[C@H]1CCCN1Cc1ccccc1`: at D(2) dopamine receptor [1], the IC50 stood at 18 nM. On D(2) dopamine receptor [3], this molecule showed a Ki of 0.8 nM. Also, the figures for the ED50 in the experiment with Rattus norvegicus [4] and in the experiment with Rattus norvegicus [5] were 5.6 µM/kg and 18.6 µM/kg, respectively.
On D(2) dopamine receptor [1], `COc1cc(Br)cc(C(=O)NC[C@@H]2CCCN2Cc2ccc(F)cc2)c1OC` yielded an IC50 of 126 nM. This lies in the sub-micromolar range.
On to `COc1ccc(Br)c(O)c1C(=O)NC[C@H]1CCCN1Cc1ccc(F)cc1`, for which the IC50 at D(2) dopamine receptor [1] is 28 nM. The molecule also registered a Ki at D(2) dopamine receptor [3] of 0.43 nM. The ED50 in the experiment with Rattus norvegicus [4] (setting [7]) is 2 µmol/kg; in the experiment on Rattus norvegicus [6] it was 1.7 µmol/kg; in the experiment on Rattus norvegicus [5] (setting [7]), 13.2 µmol/kg; in the experiment filed under Rattus norvegicus [2], 27 µmol/kg.
The molecule `COc1c(Cl)cc(Cl)c(O)c1C(=O)NC1CCN(Cc2ccccc2)CC1` came in with an IC50 on D(2) dopamine receptor [1] of 5.4 nM.
Molecule `COc1c(Cl)cc(Cl)c(O)c1C(=O)NC[C@H]1CCCN1Cc1ccc(F)cc1` showed an IC50 at D(2) dopamine receptor [1] of 21 nM.
Same read-out and setting: next, `COc1ccc(Br)c(O)c1C(=O)NCC1CCCN1Cc1ccccc1` (racemic): 36 nM.
In the case of `COc1ccc(Br)c(O)c1C(=O)NCC1CCCN1Cc1ccccc1` (single isomer, unassigned), the half-inhibitory concentration (IC50) at D(2) dopamine receptor [1] was found to be 2680 nM. Moreover, the ED50 with Rattus norvegicus [4] and in the experiment with Rattus norvegicus [5] was more than 80 µM/kg in each case.
For `COc1cc(Br)c(O)c(C(=O)NC[C@H]2CCCN2Cc2ccc(F)cc2)c1OC`, on D(2) dopamine receptor [3], the Ki turned out to be 0.19 nM. Besides, the ED50 in the experiment on Rattus norvegicus [4] (setting [7]) was 1.5 µmol/kg; in the experiment with Rattus norvegicus [6] it was 1.3 µmol/kg; in the experiment on Rattus norvegicus [5] (setting [7]), 2.4 µmol/kg; in the experiment filed under Rattus norvegicus [2], 13 µmol/kg.
As to `COc1cccc(C(=O)NC2CCN(Cc3ccccc3)CC2)c1OC`, at D(2) dopamine receptor [1], the IC50 was found to be 6.3 nM.
The molecule `CCN1CCC[C@H]1CNC(=O)c1c(O)c(Br)cc(OC)c1OC` gave an ED50 in the experiment filed under Rattus norvegicus [2] of 0.13 µmol/kg.
On D(2) dopamine receptor [1], `COc1cccc(C(=O)NC[C@H]2CCCN2Cc2ccccc2)c1OC` gave an IC50 of 21 nM.

The values are drawn from ChEMBL document CHEMBL1125646, “Potential antipsychotic agents. 9. Synthesis and stereoselective dopamine D-2 receptor blockade of a potent class of substituted (R)-N-[(1-benzyl-2-pyrrolidinyl)methyl]benzamides. Relations to other side chain congeners” (J Med Chem, 1991).
